In ChEMBL document CHEMBL1149038 (J Nat Prod, 1994) one finds IC50, EC50 and selectivity ratio data, which are given here for eleven compounds.

The test system of data set [1] is H9. Nature of the data set: Cytotoxicity against human H9 cells after 3 days. It counts as cell-based. As to conditions: H9, 72 h. A digest of the protocol: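 Uninfected H9 lymphocytes cultured with an equal volume of compound dilution for 3 days at 37°. Cell density then counted; IC50 = concentration inhibiting lymphocyte growth by 50%.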
The test system of data set [2] is Human immunodeficiency virus 1. The data set is described as follows: Antiviral activity against HIV1 3B in human H9 cells assessed as inhibition of viral replication after 3 days by p24 antigen capture assay. It is filed as functional, organism-based. Particulars: Human immunodeficiency virus 1, 3B, H9, 72 h. A digest of the protocol:
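H9 lymphocytes (1 × 10^7 cells/ml) exposed to HIV-1 IIIB for 1 h at 37°, washed free of unadsorbed virus, resuspended at […] and mixed with an equal volume of compound dilution; 3 days at 37°. Infection read by p24 antigen capture, at four concentrations relative to infected untreated cultures; EC50 = concentration inhibiting replication by 50%.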

A short description of data set [3]: Therapeutic index, IC50 for human H9 cells to EC50 for HIV1 3B. It counts as cell-based. As to conditions: read-out: Ratio IC50/EC50.
Data set [4] has as its target T1, Protein kinase C epsilon type (Homo sapiens, UniProt Q02156).
T1 sequence (Q02156 whole entry): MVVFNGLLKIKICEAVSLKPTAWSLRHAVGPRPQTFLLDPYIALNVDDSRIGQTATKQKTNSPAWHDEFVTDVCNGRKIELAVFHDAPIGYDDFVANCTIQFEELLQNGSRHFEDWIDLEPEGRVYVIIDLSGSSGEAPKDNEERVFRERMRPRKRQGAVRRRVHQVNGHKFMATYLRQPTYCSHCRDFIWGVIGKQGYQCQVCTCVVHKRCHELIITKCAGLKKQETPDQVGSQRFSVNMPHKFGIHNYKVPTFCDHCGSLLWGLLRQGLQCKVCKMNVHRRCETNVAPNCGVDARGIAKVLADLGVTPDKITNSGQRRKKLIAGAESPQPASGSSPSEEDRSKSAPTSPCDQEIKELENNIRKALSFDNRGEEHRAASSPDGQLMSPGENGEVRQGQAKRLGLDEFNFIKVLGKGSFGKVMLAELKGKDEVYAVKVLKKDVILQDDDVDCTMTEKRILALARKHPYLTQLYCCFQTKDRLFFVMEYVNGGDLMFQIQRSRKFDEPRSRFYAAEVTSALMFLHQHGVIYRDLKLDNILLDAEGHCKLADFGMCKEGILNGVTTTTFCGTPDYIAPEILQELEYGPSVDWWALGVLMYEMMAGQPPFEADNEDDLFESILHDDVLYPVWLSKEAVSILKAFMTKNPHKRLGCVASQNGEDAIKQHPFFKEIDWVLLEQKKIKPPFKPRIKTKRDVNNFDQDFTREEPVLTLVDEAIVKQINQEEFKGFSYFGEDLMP
The data set is described as follows: Inhibition of PKC epsilon. A digest of the protocol: (§1)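 Purified PKC isoenzyme (20 ng) starts the reaction. Mix: phosphatidylserine 40 µg/ml/diacylglycerol 1.76 µg/ml vesicles, 20 mM HEPES pH 7.5, 10 mM MgCl2, 200 µg/ml histone substrate, 100 µM CaCl2, 47.5 µM EGTA, 20 µM [32P]ATP; compounds in DMSO. 10 min at 30°, stopped with cold TCA plus BSA, precipitate filtered and scintillation-counted.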

Data set [5] has as its target Protein kinase C beta type (Homo sapiens, UniProt P05771). Nature of the data set: Inhibition of PKC beta2. A digest of the protocol: as §1
The target of data set [6] is Protein kinase C delta type (Homo sapiens, UniProt Q05655). The data set is described as follows: Inhibition of PKC delta. A digest of the protocol:
as §1

For data set [7], the target named is Protein kinase C gamma type (Homo sapiens, UniProt P05129). The data set is described as follows: Inhibition of PKC gamma. A digest of the protocol:
as §1

Each structure is given as a SMILES string. Some results are limits rather than exact numbers.

Sequence of Protein kinase C beta type (P05771 whole entry): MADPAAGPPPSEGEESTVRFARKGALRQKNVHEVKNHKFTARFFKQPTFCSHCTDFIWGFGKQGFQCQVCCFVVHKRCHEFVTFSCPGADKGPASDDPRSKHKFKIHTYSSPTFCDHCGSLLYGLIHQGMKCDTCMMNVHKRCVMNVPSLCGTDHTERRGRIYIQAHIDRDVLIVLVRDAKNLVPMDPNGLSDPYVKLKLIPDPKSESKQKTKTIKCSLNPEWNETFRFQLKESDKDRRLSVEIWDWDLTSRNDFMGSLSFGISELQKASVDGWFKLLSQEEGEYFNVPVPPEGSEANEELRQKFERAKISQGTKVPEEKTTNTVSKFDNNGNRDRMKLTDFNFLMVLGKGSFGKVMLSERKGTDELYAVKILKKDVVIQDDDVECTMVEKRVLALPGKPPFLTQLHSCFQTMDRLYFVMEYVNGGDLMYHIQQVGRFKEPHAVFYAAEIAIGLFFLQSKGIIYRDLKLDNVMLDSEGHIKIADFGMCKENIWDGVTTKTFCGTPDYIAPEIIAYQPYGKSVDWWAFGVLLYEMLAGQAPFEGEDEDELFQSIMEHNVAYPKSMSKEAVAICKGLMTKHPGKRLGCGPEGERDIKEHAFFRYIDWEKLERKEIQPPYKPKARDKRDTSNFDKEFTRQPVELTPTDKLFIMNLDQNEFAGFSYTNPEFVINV
Sequence of Protein kinase C delta type (Q05655 whole entry): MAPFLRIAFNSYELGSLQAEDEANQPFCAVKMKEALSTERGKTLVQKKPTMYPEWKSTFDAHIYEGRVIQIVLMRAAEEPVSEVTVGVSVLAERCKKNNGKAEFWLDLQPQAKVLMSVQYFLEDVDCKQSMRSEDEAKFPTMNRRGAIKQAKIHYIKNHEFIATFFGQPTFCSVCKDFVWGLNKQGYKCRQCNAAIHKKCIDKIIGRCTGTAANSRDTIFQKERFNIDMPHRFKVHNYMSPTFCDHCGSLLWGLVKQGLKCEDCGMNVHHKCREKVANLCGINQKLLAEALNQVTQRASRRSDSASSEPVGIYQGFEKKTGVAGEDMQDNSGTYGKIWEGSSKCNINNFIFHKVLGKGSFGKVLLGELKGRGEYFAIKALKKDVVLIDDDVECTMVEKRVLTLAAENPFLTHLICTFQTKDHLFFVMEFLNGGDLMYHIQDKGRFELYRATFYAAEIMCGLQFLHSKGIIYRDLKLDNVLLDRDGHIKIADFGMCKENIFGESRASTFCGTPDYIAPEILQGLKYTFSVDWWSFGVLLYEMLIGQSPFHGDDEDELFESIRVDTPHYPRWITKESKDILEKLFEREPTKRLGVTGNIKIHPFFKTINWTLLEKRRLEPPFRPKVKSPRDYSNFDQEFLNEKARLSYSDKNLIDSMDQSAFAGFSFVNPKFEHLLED

For `C=C(C)[C@@H]1CC[C@]2(C(=O)O)CC[C@]3(C)[C@H](CC[C@@H]4[C@@]5(C)CC[C@H](OC(C)=O)C(C)(C)[C@@H]5CC[C@]43C)[C@@H]12`, the figures for the IC50 in data set [1], in data set [4] and in data set [5] were 20 µM, over 150 µM and over 150 µM, respectively. Further, the EC50 in data set [2] came out at 25 µM. In addition, the selectivity ratio in data set [3] came out at 0.8.
As to `C=C(C)[C@@H]1CC[C@]2(CO)CC[C@]3(C)[C@H](CC[C@@H]4[C@@]5(C)CC[C@H](O)C(C)(C)[C@@H]5CC[C@]43C)[C@@H]12` [BETULIN], the values for the half-inhibitory concentration (IC50) in data set [1], in data set [4] and in data set [5] were 45 µM, over 150 µM and over 150 µM, respectively. In addition, the concentration for a half-maximal effect (EC50) in data set [2] came to 23 µM. Besides, the selectivity ratio in data set [3] was 1.9.
As for `C=C(C)[C@@H]1CC[C@]2(C(=O)O)CC[C@]3(C)[C@H](CC[C@@H]4[C@@]5(C)CC[C@H](OC(=O)/C=C/C)C(C)(C)[C@@H]5CC[C@]43C)[C@@H]12`, the values for the 50% inhibitory concentration (IC50) in data set [1], in data set [4] and in data set [5] were 48 µM, over 150 µM and over 150 µM, respectively. The 50% effective concentration (EC50) in data set [2] was determined as 19 µM. For the same compound, the selectivity ratio in data set [3] stood at 2.5.
`CC(=O)[C@@H]1CC[C@]2(C(=O)O)CC[C@]3(C)[C@H](CC[C@@H]4[C@@]5(C)CC[C@H](O)C(C)(C)[C@@H]5CC[C@]43C)[C@@H]12` [PLATANIC ACID]: the figures for the IC50 in data set [1], in data set [4] and in data set [5] were 90 µM, over 150 µM and over 150 µM, respectively. Further, the EC50 in data set [2] amounted to 6.5 µM. In addition, in data set [3], the selectivity ratio turned out to be 13.
Turning to `C=C(C)[C@@H]1CC[C@]2(C(=O)O)CC[C@]3(C)[C@H](CC[C@@H]4[C@@]5(C)CC[C@H](OC(=O)CCC(=O)O)C(C)(C)[C@@H]5CC[C@]43C)[C@@H]12`, the half-inhibitory concentration (IC50) in data set [1] was 16 µM; in data set [6], 49 µM; in data set [4], over 150 µM; in data set [5] it was over 150 µM. For the same compound, the concentration for a half-maximal effect (EC50) in data set [2] amounted to 4 µM. Further, in data set [3], the selectivity ratio stood at 4.
With `C=C(C)[C@@H]1CC[C@]2(C(=O)OCC(=O)OC)CC[C@]3(C)[C@H](CC[C@@H]4[C@@]5(C)CC[C@H](O)C(C)(C)[C@@H]5CC[C@]43C)[C@@H]12`, the IC50 in data set [1] is 26 µM; in data set [4] it was over 150 µM; in data set [5], over 150 µM. In addition, in data set [2], the EC50 was determined as 17 µM. For the same compound, the selectivity ratio in data set [3] is 1.5.
As to `C=C(C)[C@@H]1CC[C@]2(C(=O)O)CC[C@]3(C)[C@H](CC[C@@H]4[C@@]5(C)CC[C@H](OC(=O)c6ccccc6)C(C)(C)[C@@H]5CC[C@]43C)[C@@H]12`, the concentration for half-maximal inhibition (IC50) in data set [7] is 74 µM; in data set [1] it was 15 µM; in data set [4] it was over 150 µM; in data set [5], over 150 µM. Besides, the EC50 in data set [2] came to 15 µM. The selectivity ratio in data set [3] is 1.
Consider `CC(C)[C@@H]1CC[C@]2(C(=O)O)CC[C@]3(C)C(CCC4[C@@]5(C)CC[C@H](O)C(C)(C)C5CC[C@]43C)C12` (stereo partly drawn) [DIHYDROBETULINIC ACID], for which, in data set [2], the EC50 is 0.9 µM. Also, the IC50 is 46 µM in data set [6], over 150 µM in data set [4] and over 150 µM in data set [5]. Also, in data set [3], the selectivity ratio worked out at 14.
As for `C=C(C)[C@@H]1CC[C@]2(C(=O)O)CC[C@]3(C)[C@H](CC[C@@H]4[C@@]5(C)CC[C@H](O)C(C)(C)[C@@H]5CC[C@]43C)[C@@H]12` [BETULINIC ACID], the EC50 in data set [2] turned out to be 1.4 µM. In addition, the half-inhibitory concentration (IC50) in data set [4] and in data set [5] was over 150 µM throughout.
Take `C=C(C)[C@@H]1CC[C@]2(C(=O)O)CC[C@]3(C)[C@H](CC[C@@H]4[C@@]5(C)CC[C@H](OS(=O)(=O)O)C(C)(C)[C@@H]5CC[C@]43C)[C@@H]12`: the IC50 in data set [7] was 37 µM; in data set [1], 35 µM; in data set [4] it was over 150 µM; in data set [5] it was over 150 µM. The EC50 in data set [2] is 20 µM. In addition, the selectivity ratio in data set [3] was 1.7.
On to `Cc1cn([C@H]2C[C@H](N=[N+]=[N-])[C@@H](CO)O2)c(=O)[nH]c1=O` [ZIDOVUDINE], for which the IC50 in data set [4] and in data set [5] was over 150 µM each time.
